Test results as given in ChEMBL document CHEMBL1828566, “Synthesis of 4β-triazole-podophyllotoxin derivatives by azide-alkyne cycloaddition and biological evaluation as potential antitumor agents” (Eur J Med Chem, 2011).
Structures can show the parent of a compound that is named as a salt.

Key:
HeLa [1] = assay: Cytotoxicity against human HeLa cells after 2 days by MTT assay; type: functional, cell-based; settings: 48 h
Outline: (§1)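 Exponentially growing cells were seeded in 96-well plates, precultured 1 day, exposed to test compounds over a range of concentrations, then incubated 2 more days.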

K562 [2] = assay: Cytotoxicity against human K562 cells after 2 days by MTT assay; type: functional, cell-based; settings: K562, 48 h; outline: as §1
[3] = Cytotoxicity against human K562/A02 cells after 2 days by MTT assay; type: functional, cell-based; settings: K562/A02, 48 h; outline: as §1
HeLa [4] = assay: Selectivity index, ratio of IC50 for VP-16 to compound for human HeLa cells after 2 days by MTT assay; type: functional
K562 [5] = assay: Selectivity index, ratio of IC50 for VP-16 to compound for human K562 cells after 2 days by MTT assay; type: functional
[6] = Selectivity index, ratio of IC50 for VP-16 to compound for human K562/A02 cells after 2 days by MTT assay; type: functional

| SMILES | IC50 (HeLa [1]) | IC50 (K562 [2]) | IC50 [3] | Ratio IC50 (HeLa [4]) | Ratio IC50 (K562 [5]) | Ratio IC50 [6] |
| --- | --- | --- | --- | --- | --- | --- |
| COC(=O)c1cn([C@@H]2c3cc4c(cc3[C@@H](c3cc(OC)c(OC)c(OC)c3)[C@H]3C(=O)OC[C@@H]32)OCO4)nn1 | 1120 nM | 4150 nM | 2070 nM |  |  |  |
| COc1cc([C@@H]2c3cc4c(cc3[C@@H](O[C@@H]3O[C@@H]5CO[C@@H](C)O[C@H]5[C@H](O)[C@H]3O)[C@H]3COC(=O)[C@H]23)OCO4)cc(OC)c1O [ETOPOSIDE] | 6270 nM | 2110 nM | 152000 nM |  |  |  |
| COC(=O)c1cnnn1[C@@H]1c2cc3c(cc2[C@@H](c2cc(OC)c(OC)c(OC)c2)[C@H]2C(=O)OC[C@@H]21)OCO3 | 420 nM | 400 nM | 600 nM |  |  |  |
| COc1cc([C@@H]2c3cc4c(cc3[C@@H](n3cc(CNc5ccccc5)nn3)[C@H]3COC(=O)[C@H]23)OCO4)cc(OC)c1OC | 2360 nM | 5730 nM | 5960 nM |  |  |  |
| COc1cc([C@@H]2c3cc4c(cc3[C@@H](n3cc(CNc5ccc(C)cc5)nn3)[C@H]3COC(=O)[C@H]23)OCO4)cc(OC)c1OC | 845 nM | 470 nM | 520 nM |  |  |  |
| COc1cc([C@@H]2c3cc4c(cc3[C@@H](n3nncc3-c3cccnc3)[C@H]3COC(=O)[C@H]23)OCO4)cc(OC)c1OC | 1460 nM | 390 nM | 1230 nM |  |  |  |
| COc1cc([C@@H]2c3cc4c(cc3[C@@H](n3cc(CCC(=O)O)nn3)[C@H]3COC(=O)[C@H]23)OCO4)cc(OC)c1OC | > 10000 nM | > 10000 nM | > 10000 nM |  |  |  |
| COc1cccc2c1C(=O)c1c(O)c3c(c(O)c1C2=O)C[C@@](O)(C(=O)CO)C[C@@H]3O[C@H]1C[C@H](N)[C@H](O)[C@H](C)O1 [DOXORUBICIN HYDROCHLORIDE] | 430 nM | 360 nM | 19200 nM |  |  |  |
| COc1cc([C@@H]2c3cc4c(cc3[C@@H](n3cc(-c5cccnc5)nn3)[C@H]3COC(=O)[C@H]23)OCO4)cc(OC)c1OC | 35300 nM | > 10000 nM | > 10000 nM |  |  |  |
| COc1cc([C@@H]2c3cc4c(cc3[C@@H](n3cc(C(=O)Nc5ccccc5Cl)nn3)[C@H]3COC(=O)[C@H]23)OCO4)cc(OC)c1OC | 82 nM | 53 nM | 59 nM | >40 | >40 | >40 |
| COc1cc([C@@H]2c3cc4c(cc3[C@@H](n3cc(C(=O)O)nn3)[C@H]3COC(=O)[C@H]23)OCO4)cc(OC)c1OC | > 10000 nM | 5400 nM | 8870 nM |  |  |  |
| COc1cc([C@@H]2c3cc4c(cc3[C@@H](n3cc(CN(C)C)nn3)[C@H]3COC(=O)[C@H]23)OCO4)cc(OC)c1OC | > 10000 nM | > 10000 nM | > 10000 nM |  |  |  |
| CCOC(=O)c1cnnn1[C@@H]1c2cc3c(cc2[C@@H](c2cc(OC)c(OC)c(OC)c2)[C@H]2C(=O)OC[C@@H]21)OCO3 | 920 nM | 850 nM | 690 nM |  |  |  |
| COc1cc([C@@H]2c3cc4c(cc3[C@H](O)[C@H]3COC(=O)[C@H]23)OCO4)cc(OC)c1OC [PODOFILOX] | 100 nM | 30 nM | 170 nM |  |  |  |
| COc1cc([C@@H]2c3cc4c(cc3[C@@H](n3cc(C(=O)Nc5ccc(C)cc5)nn3)[C@H]3COC(=O)[C@H]23)OCO4)cc(OC)c1OC | > 100000 nM | > 100000 nM | > 100000 nM |  |  |  |
| CCN(CC)C(=O)c1cn([C@@H]2c3cc4c(cc3[C@@H](c3cc(OC)c(OC)c(OC)c3)[C@H]3C(=O)OC[C@@H]32)OCO4)nn1 | > 10000 nM | > 10000 nM | > 10000 nM |  |  |  |
| COc1cc([C@@H]2c3cc4c(cc3[C@@H](n3nncc3C(=O)Nc3ccc(C)cc3)[C@H]3COC(=O)[C@H]23)OCO4)cc(OC)c1OC | > 10000 nM | 5100 nM | 19800 nM |  |  |  |
| CCOC(=O)c1cn([C@@H]2c3cc4c(cc3[C@@H](c3cc(OC)c(OC)c(OC)c3)[C@H]3C(=O)OC[C@@H]32)OCO4)nn1 | 3530 nM | 4250 nM | 2210 nM |  |  |  |
